Test results reported in ChEMBL document CHEMBL4715736, “Identification of anticancer agents based on the thieno[2,3-b]pyridine and 1H-pyrazole molecular scaffolds” (2016).

Experiments:
Format in all cases: functional
Conditions in all cases: read-out: Activity
CCRF-CEM = experiment: Growth inhibition of human CCRF-CEM cells assessed as cell growth at 10 uM incubated for 48 hrs by sulforhodamine B assay relative to control
Outline: (§1)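 NCI Developmental Therapeutics Program NCI60 panel. Compounds that were active in the 10 µM one-dose screen went on to dose–response testing. Growth at each concentration is expressed relative to untreated control (100%). GI50 (concentration giving 50% of maximal inhibition of proliferation) and TGI (concentration giving total growth inhibition) were derived from the curves.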

HL-60(TB) = experiment: Growth inhibition of human HL-60(TB) cells assessed as cell growth at 10 uM incubated for 48 hrs by sulforhodamine B assay relative to control
Outline: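 Screened by the NCI Developmental Therapeutics Program on its panel of 60 human tumour cell lines. Compounds were first tested at a single 10 µM dose, and compounds active there went to dose-response curves. Growth is expressed relative to untreated control (100%). GI50 (50% of maximal proliferation inhibition) and TGI (total growth inhibition) were derived from the dose-response data.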

K562 = experiment: Growth inhibition of human K562 cells assessed as cell growth at 10 uM incubated for 48 hrs by sulforhodamine B assay relative to control
Outline: (§2)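 Submitted to the NCI Developmental Therapeutics Program for the NCI60 human tumour cell line panel. First screen at a single 10 µM concentration. Read-out is growth relative to untreated control cells set at 100%.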

RPMI-8226 = experiment: Growth inhibition of human RPMI-8226 cells assessed as cell growth at 10 uM incubated for 48 hrs by sulforhodamine B assay relative to control
Outline: (§3)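 Run by the NCI Developmental Therapeutics Program as part of its 60-line human tumour panel. Each compound tested at a single 10 µM dose. Growth expressed as % relative to untreated control cells (100%).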

A549 = experiment: Growth inhibition of human A549/ATCC cells assessed as cell growth at 10 uM incubated for 48 hrs by sulforhodamine B assay relative to control; outline: as §1
HOP-92 = experiment: Growth inhibition of human HOP-92 cells assessed as cell growth at 10 uM incubated for 48 hrs by sulforhodamine B assay relative to control; outline: as §2
NCI-H23 = experiment: Growth inhibition of human NCI-H23 cells assessed as cell growth at 10 uM incubated for 48 hrs by sulforhodamine B assay relative to control; outline: as §2
NCI-H322M = experiment: Growth inhibition of human NCI-H322M cells assessed as cell growth at 10 uM incubated for 48 hrs by sulforhodamine B assay relative to control; outline: as §2
COLO 205 = experiment: Growth inhibition of human COLO 205 cells assessed as cell growth at 10 uM incubated for 48 hrs by sulforhodamine B assay relative to control; outline: as §1
HCC 2998 = experiment: Growth inhibition of human HCC 2998 cells assessed as cell growth at 10 uM incubated for 48 hrs by sulforhodamine B assay relative to control; outline: as §1
SW-620 = experiment: Growth inhibition of human SW-620 cells assessed as cell growth at 10 uM incubated for 48 hrs by sulforhodamine B assay relative to control; outline: as §3
SF-268 = experiment: Growth inhibition of human SF-268 cells assessed as cell growth at 10 uM incubated for 48 hrs by sulforhodamine B assay relative to control; outline: as §3
SF-295 = experiment: Growth inhibition of human SF-295 cells assessed as cell growth at 10 uM incubated for 48 hrs by sulforhodamine B assay relative to control; outline: as §3
SF-539 = experiment: Growth inhibition of human SF-539 cells assessed as cell growth at 10 uM incubated for 48 hrs by sulforhodamine B assay relative to control; outline: as §3
U-251 = experiment: Growth inhibition of human U-251 cells assessed as cell growth at 10 uM incubated for 48 hrs by sulforhodamine B assay relative to control; outline: as §3
LOX IMVI = experiment: Growth inhibition of human LOX IMVI cells assessed as cell growth at 10 uM incubated for 48 hrs by sulforhodamine B assay relative to control; outline: as §2
MDA-MB-435 = experiment: Growth inhibition of human MDA-MB-435 cells assessed as cell growth at 10 uM incubated for 48 hrs by sulforhodamine B assay relative to control; outline: as §2
SK-MEL-28 = experiment: Growth inhibition of human SK-MEL-28 cells assessed as cell growth at 10 uM incubated for 48 hrs by sulforhodamine B assay relative to control; outline: as §3
UACC-62 = experiment: Growth inhibition of human UACC-62 cells assessed as cell growth at 10 uM incubated for 48 hrs by sulforhodamine B assay relative to control; outline: as §3
IGROV-1 = experiment: Growth inhibition of human IGROV-1 cells assessed as cell growth at 10 uM incubated for 48 hrs by sulforhodamine B assay relative to control; outline: as §2
OVCAR-3 = experiment: Growth inhibition of human OVCAR-3 cells assessed as cell growth at 10 uM incubated for 48 hrs by sulforhodamine B assay relative to control; outline: as §3
OVCAR-4 = experiment: Growth inhibition of human OVCAR-4 cells assessed as cell growth at 10 uM incubated for 48 hrs by sulforhodamine B assay relative to control; outline: as §3
OVCAR-5 = experiment: Growth inhibition of human OVCAR-5 cells assessed as cell growth at 10 uM incubated for 48 hrs by sulforhodamine B assay relative to control; outline: as §3
OVCAR-8 = experiment: Growth inhibition of human OVCAR-8 cells assessed as cell growth at 10 uM incubated for 48 hrs by sulforhodamine B assay relative to control; outline: as §3
NCI/ADR-RES = experiment: Growth inhibition of human NCI/ADR-RES cells assessed as cell growth at 10 uM incubated for 48 hrs by sulforhodamine B assay relative to control; outline: as §2
ACHN = experiment: Growth inhibition of human ACHN cells assessed as cell growth at 10 uM incubated for 48 hrs by sulforhodamine B assay relative to control
Outline: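 NCI Developmental Therapeutics Program NCI60 human tumour cell line panel, one-dose primary screen with every compound at 10 µM. Growth is expressed as % of untreated control cells (100%).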

PC-3 = experiment: Growth inhibition of human PC-3 cells assessed as cell growth at 10 uM incubated for 48 hrs by sulforhodamine B assay relative to control; outline: as §3
DU-145 = experiment: Growth inhibition of human DU-145 cells assessed as cell growth at 10 uM incubated for 48 hrs by sulforhodamine B assay relative to control; outline: as §1
MCF7 = experiment: Growth inhibition of human MCF7 cells assessed as cell growth at 10 uM incubated for 48 hrs by sulforhodamine B assay relative to control; outline: as §2
MDA-MB-231 = experiment: Growth inhibition of human MDA-MB-231 cells assessed as cell growth at 10 uM incubated for 48 hrs by sulforhodamine B assay relative to control; outline: as §2
Hs-578T = experiment: Growth inhibition of human Hs-578T cells assessed as cell growth at 10 uM incubated for 48 hrs by sulforhodamine B assay relative to control; outline: as §2
T47D = experiment: Growth inhibition of human T47D cells assessed as cell growth at 10 uM incubated for 48 hrs by sulforhodamine B assay relative to control; outline: as §3
MDA-MB-468 = experiment: Growth inhibition of human MDA-MB-468 cells assessed as cell growth at 10 uM incubated for 48 hrs by sulforhodamine B assay relative to control; outline: as §2

Compound	growth at 10 µM (CCRF-CEM)	growth at 10 µM (HL-60(TB))	growth at 10 µM (K562)	growth at 10 µM (RPMI-8226)	growth at 10 µM (A549)	growth at 10 µM (HOP-92)	growth at 10 µM (NCI-H23)	growth at 10 µM (NCI-H322M)	growth at 10 µM (COLO 205)	growth at 10 µM (HCC 2998)	growth at 10 µM (SW-620)	growth at 10 µM (SF-268)	growth at 10 µM (SF-295)	growth at 10 µM (SF-539)	growth at 10 µM (U-251)	growth at 10 µM (LOX IMVI)	growth at 10 µM (MDA-MB-435)	growth at 10 µM (SK-MEL-28)	growth at 10 µM (UACC-62)	growth at 10 µM (IGROV-1)	further results
COc1ccc(-c2ccn(S(=O)(=O)c3ccc(C)cc3)n2)cc1	85.7%	114%	75.4%	69%	79.7%	79.9%	67.9%	96.7%	112%	86.9%	90.2%	95.9%	78.5%	97%	81.9%	84.2%	94.1%	103%	70.9%	81.5%	growth at 10 µM (OVCAR-3): 89.3%; growth at 10 µM (OVCAR-4): 62%; growth at 10 µM (OVCAR-5): 112%; growth at 10 µM (OVCAR-8): 83.4%; growth at 10 µM (NCI/ADR-RES): 78.7%; growth at 10 µM (ACHN): 91.6%; growth at 10 µM (PC-3): 81.2%; growth at 10 µM (DU-145): 93.7%; growth at 10 µM (MCF7): 88.3%; growth at 10 µM (MDA-MB-231): 89.2%; growth at 10 µM (Hs-578T): 96%; growth at 10 µM (T47D): 48%; growth at 10 µM (MDA-MB-468): 46.1%
COc1ccc(S(=O)(=O)n2ccc(-c3ccc(OC(C)C)cc3)n2)cc1	72.6%	90.3%	53.6%	70.7%	86%	75.7%	83.8%	99.3%	111%	103%	86.3%	100%	90%	97%	95.3%	94.1%	94.6%	95.3%	64.1%	91%	growth at 10 µM (OVCAR-3): 90.4%; growth at 10 µM (OVCAR-4): 67.7%; growth at 10 µM (OVCAR-5): 80.7%; growth at 10 µM (OVCAR-8): 94.6%; growth at 10 µM (NCI/ADR-RES): 81.3%; growth at 10 µM (ACHN): 95.8%; growth at 10 µM (PC-3): 73.2%; growth at 10 µM (DU-145): 94.3%; growth at 10 µM (MCF7): 93.8%; growth at 10 µM (MDA-MB-231): 93%; growth at 10 µM (Hs-578T): 95.5%; growth at 10 µM (T47D): 72.3%; growth at 10 µM (MDA-MB-468): 68.7%
